What was measured:
Format in all cases: cell-based
[1] = target: T1, NADPH oxidase 4 (Homo sapiens) (UniProt Q9NPH5); assay: Inhibition of NOX4 expressed in HEK293 FS cells at 10 uM assessed as H2O2 production by H2O2/Tyr/LPO assay
T1 sequence (whole entry): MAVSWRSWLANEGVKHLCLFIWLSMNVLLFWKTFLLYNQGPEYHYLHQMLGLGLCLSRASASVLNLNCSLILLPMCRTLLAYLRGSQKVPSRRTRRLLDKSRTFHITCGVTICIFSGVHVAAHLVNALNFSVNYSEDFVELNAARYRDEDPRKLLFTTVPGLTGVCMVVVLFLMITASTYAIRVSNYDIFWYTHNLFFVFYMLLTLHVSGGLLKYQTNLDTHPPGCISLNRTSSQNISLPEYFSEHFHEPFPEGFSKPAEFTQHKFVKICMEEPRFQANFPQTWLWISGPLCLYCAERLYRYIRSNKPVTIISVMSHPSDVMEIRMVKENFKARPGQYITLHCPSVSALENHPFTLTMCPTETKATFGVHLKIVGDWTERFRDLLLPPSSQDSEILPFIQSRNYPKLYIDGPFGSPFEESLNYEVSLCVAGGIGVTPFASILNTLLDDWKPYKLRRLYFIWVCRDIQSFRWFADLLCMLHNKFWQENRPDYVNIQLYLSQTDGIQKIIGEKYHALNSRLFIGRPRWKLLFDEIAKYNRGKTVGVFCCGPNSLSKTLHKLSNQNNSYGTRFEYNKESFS
Procedure, shortened: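 Primary screen at 10 μM in the H2O2/Tyr/LPO cellular assay. HEK 293 FS cells overexpress NOX4. The LPO enzyme forms fluorescent o,o'-dityrosine from L-tyrosine and H2O2, detected by spectrofluorometric plate reader. Inhibition expressed relative to DPI.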

NADPH oxidase 4 = target: T2, NADPH oxidase 4 (Homo sapiens, UniProt Q9NPH5); assay: Inhibition of NOX4 expressed in HEK293 FS cells assessed as H2O2 production by H2O2/Tyr/LPO assay
T2 sequence (Q9NPH5 whole entry): T1 sequence (whole entry)
Procedure, shortened: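 Cell-based H2O2/Tyr/LPO assay in free-style HEK 293 F cells transfected to overexpress constitutively H2O2-producing NOX4. NOX4-generated H2O2 drives LPO conversion of L-tyrosine to fluorescent o,o'-dityrosine, read on a spectrofluorometric plate reader. IC50 estimated from an eight-point curve, 1/2 dilution series from 10 to 0.078 μM.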

[2] = Cytotoxicity against human free style HEK293 cells after 72 hrs; settings: FreeStyle HEK293 cells
Procedure, shortened: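 Luminescent cell viability kit read-out; cells exposed to 10 μM compound for 72 h. Values expressed as percentage of live cells.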

[3] = target: T1, NADPH oxidase 4 (Homo sapiens); assay: Inhibition of NOX4 expressed in HEK293 FS cells at 10 uM assessed as H2O2 production by H2O2/Tyr/LPO assay substituted with 3 uM H2O2; settings: values are per cent of control
Procedure, shortened: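 Redox-activity counter-screen: transfected cells replaced by 3 μM H2O2 in the H2O2/Tyr/LPO read-out (LPO plus L-tyrosine giving fluorescent dityrosine). Compounds at 10 μM final, to detect breakdown of H2O2 independent of NOX4.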

Row | SMILES | inhibition [1] | IC50 (NADPH oxidase 4) | cytotoxicity at 72 h [2] | % inhibition of H2O2 signal (cell-free redox counter-screen) [3]
1 | CC(C)c1cc(/C=C2\C(=O)Nc3ccccc32)cc(C(C)C)c1O | 102% | 630 nM | 18.7% | -0.88%
2 | O=C(O)c1cc(NCc2ccccc2O)ccc1O | 89% | 960 nM | 102% | 5.35%
3 | O=C(NCCc1ccc(O)c(O)c1)C(=O)Nc1cccc([N+](=O)[O-])c1 | 104% | 1640 nM | 74.9% | -3.5%
4 | O=C(N/N=C/c1ccc(O)c(O)c1)C(=O)N/N=C/c1ccc(O)c(O)c1 | 105% | 1160 nM | 99.5% | 7.6%
5 | O=c1c(O[C@H]2O[C@H](CO)[C@@H](O)[C@H](O)[C@H]2O)c(-c2ccc(O)c(O)c2)oc2cc(O)cc(O)c12 [MIQUELIANIN] | 105% | – | – | -1.86%
6 | O=c1c(O)c(-c2ccc(O)cc2)oc2cc(O)cc(O)c12 [KAEMPFEROL] | 105% | 1200 nM | 119% | 2.09%
7 | Nc1cccc(Nc2ncnc3c2sc2ccc(N)cc23)c1 | 98% | 240 nM | 106% | 17.9%
8 | C=CCN(CC=C)C(=S)/N=C1\C(=O)Nc2cc(C)c(O)c(C)c21 | 100% | – | – | –
9 | C=CCN(CC=C)C(=S)N=C1C(=O)Nc2cc(C)c(O)c(C)c21 | – | 1000 nM | 97.8% | –
10 | O=c1c2cc(O)c(O)cc2c2cc(O)c(O)cc2n1Cc1cccc([N+](=O)[O-])c1 | 101% | 260 nM | 112% | -4.9%
11 | O=C1Nc2ccc([N+](=O)[O-])cc2/C1=C/c1ccc(O)c(O)c1 | 102% | 1130 nM | 123% | 0.39%
12 | COc1cc(O)c2c(=O)c(OC)c(-c3ccc(O)c(O)c3)oc2c1 | 88% | 1020 nM | – | –
13 | N#Cc1ccccc1Cn1c(=O)c2cc(O)c(O)cc2c2cc(O)c(O)cc21 | 97% | 590 nM | 108% | 4.8%
14 | O=c1cc(-c2ccc(O)cc2)oc2cc(O)cc(O)c12 [APIGENIN] | 105% | 1130 nM | 108% | -1.2%
15 | O=c1cc(-c2ccc(O)c(O)c2)oc2cc(O)cc(O)c12 [LUTEOLIN] | 106% | 850 nM | 110% | –
16 | COC(=O)c1cc(NCc2ccccc2O)ccc1O | 91% | 1270 nM | 106% | 3.83%
17 | O=c1c(O)c(-c2ccc(O)c(O)c2)oc2cc(O)cc(O)c12 [QUERCETIN] | 94% | 680 nM | 102% | –
18 | COc1cc(/C=C2\C(=O)Nc3ccc(NC(C)=O)cc32)ccc1O | 104% | 1400 nM | 112% | -5.16%
19 | O=C(N/N=C/c1cccc(O)c1O)C(=O)N/N=C/c1cccc(O)c1O | 103% | 910 nM | 67.2% | -4.58%
20 | O=c1c2cc(O)c(O)cc2c2cc(O)c(O)cc2n1Cc1ccc([N+](=O)[O-])cc1 | 93% | 1580 nM | 108% | -6.11%
21 | O=c1c2cc(O)c(O)cc2c2cc(O)c(O)cc2n1Cc1cc([N+](=O)[O-])ccc1O | 104% | 170 nM | 90.6% | -4.8%
22 | O=C(O)c1cc(NCc2cc(O)ccc2O)ccc1O [LAVENDUSTIN C] | 82% | 1340 nM | 88.7% | 72.4%
23 | COc1cc(CCNC(=O)C(=O)Nc2cccc(N)c2)ccc1O | 104% | 1300 nM | 82.4% | -3.3%
24 | O=c1c2cc(O)c(O)cc2c2cc(O)c(O)cc2n1Cc1ccccc1S(=O)(=O)c1ccccc1 | 95% | 1580 nM | 113% | -1.05%
25 | Nc1ccc(Nc2ncnc3c2sc2ccc(N)cc23)cc1 | 101% | 1070 nM | 60.5% | -2.78%
26 | COc1cc(O)cc2oc(-c3ccc(O)c(O)c3)c(O)c(=O)c12 | 100% | 740 nM | 121% | 3.17%

— ChEMBL document CHEMBL1240523, “Small-molecule inhibitors of NADPH oxidase 4” (J Med Chem, 2010)
